We go through one compound from ChEMBL document CHEMBL1122757, “Angiotensin II: dependence of hormone affinity on the electronegativity of a single side chain” (1984).

The structures appear in SMILES notation.

For assay [1], the species on record is Oryctolagus cuniculus. Kind of assay: In vitro biological activity on rabbit aorta strip. Type of assay: functional. The procedure, abridged: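 Isolated rabbit aorta strips under 2 g tension, adjusted during a 60–90-min equilibration, with bath fluid changed every 10–15 min. Peptides added to the tissue bath, concentrations stated as final bath concentrations. Contractile responses recorded with force-displacement transducers.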

For assay [2], the system named is Rattus norvegicus. Briefly: In vivo biological activity on the blood pressure of the anesthetized rat. Type of assay: functional.

Turning to `CNCC(=O)N[C@@H](CCCN=C(N)N)C(=O)N[C@H](C(=O)N[C@@H](Cc1ccccc1)C(=O)N[C@H](C(=O)N[C@@H](Cc1c[nH]cn1)C(=O)N1CCC[C@H]1C(=O)N[C@@H](Cc1ccccc1)C(=O)O)C(C)C)C(C)C`, the Activity came out at 9.8% in assay [1] and 8.1% in assay [2].
